ChEMBL document CHEMBL1152259, “Synthesis of new sulfonate and phosphonate derivatives for cation-independent mannose 6-phosphate receptor targeting” (Bioorg Med Chem Lett, 2008)

Key:
[1] = molecular target: Insulin-like growth factor 2 receptor ([…], cation-independent mannose-6-phosphate receptor, CI-MPR; hIGF-IIR) (Homo sapiens, UniProt P11717); assay: Binding affinity to CI-M6PR
Summary of the method: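 Competitive displacement ELISA: biotinylated CI-M6PR bound to pentamannose 6-phosphate adsorbed on microtiter wells, challenged with increasing analog concentrations. Remaining bound receptor detected with streptavidin/peroxidase and o-phenylenediamine substrate by optical density. IC50 taken from dose-inhibition curves. Mean of triplicates from one experiment, confirmed in two further experiments.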

Serum = assay: Stability in human serum after 2 days; format: ADME, cell-free; conditions: 48 h
Summary of the method: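 Analogs incubated 2 days at 37 °C with 75% human serum or without serum. Residual capacity to inhibit biotinylated CI-M6PR binding to plate-adsorbed pentamannose 6-phosphate was then assayed. Result expressed relative to day-0 controls with or without serum, set as 100%. Mean ± standard deviations of triplicates, confirmed in two further experiments.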

[2] = Cytotoxicity against human fibroblast up to 100 uM after 4 days by MTT assay; format: cell-based; conditions: 96 h
Summary of the method: (§1)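 Human fibroblasts, MCF7 and MDA-MB-231 cells exposed in culture medium for 4 days to increasing concentrations up to 100 µM, with untreated controls. Proliferation read by MTT assay. Triplicates from one experiment, confirmed in two further experiments.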

MCF7 = assay: Cytotoxicity against human MCF7 cells up to 100 uM by MTT assay; format: cell-based; summary of the method: as §1
MDA-MB-231 = assay: Cytotoxicity against human MDA-MB-231 cells up to 100 uM by MTT assay; format: cell-based; summary of the method: as §1

Sequence of UniProt P11717 (P11717 whole entry, looked up): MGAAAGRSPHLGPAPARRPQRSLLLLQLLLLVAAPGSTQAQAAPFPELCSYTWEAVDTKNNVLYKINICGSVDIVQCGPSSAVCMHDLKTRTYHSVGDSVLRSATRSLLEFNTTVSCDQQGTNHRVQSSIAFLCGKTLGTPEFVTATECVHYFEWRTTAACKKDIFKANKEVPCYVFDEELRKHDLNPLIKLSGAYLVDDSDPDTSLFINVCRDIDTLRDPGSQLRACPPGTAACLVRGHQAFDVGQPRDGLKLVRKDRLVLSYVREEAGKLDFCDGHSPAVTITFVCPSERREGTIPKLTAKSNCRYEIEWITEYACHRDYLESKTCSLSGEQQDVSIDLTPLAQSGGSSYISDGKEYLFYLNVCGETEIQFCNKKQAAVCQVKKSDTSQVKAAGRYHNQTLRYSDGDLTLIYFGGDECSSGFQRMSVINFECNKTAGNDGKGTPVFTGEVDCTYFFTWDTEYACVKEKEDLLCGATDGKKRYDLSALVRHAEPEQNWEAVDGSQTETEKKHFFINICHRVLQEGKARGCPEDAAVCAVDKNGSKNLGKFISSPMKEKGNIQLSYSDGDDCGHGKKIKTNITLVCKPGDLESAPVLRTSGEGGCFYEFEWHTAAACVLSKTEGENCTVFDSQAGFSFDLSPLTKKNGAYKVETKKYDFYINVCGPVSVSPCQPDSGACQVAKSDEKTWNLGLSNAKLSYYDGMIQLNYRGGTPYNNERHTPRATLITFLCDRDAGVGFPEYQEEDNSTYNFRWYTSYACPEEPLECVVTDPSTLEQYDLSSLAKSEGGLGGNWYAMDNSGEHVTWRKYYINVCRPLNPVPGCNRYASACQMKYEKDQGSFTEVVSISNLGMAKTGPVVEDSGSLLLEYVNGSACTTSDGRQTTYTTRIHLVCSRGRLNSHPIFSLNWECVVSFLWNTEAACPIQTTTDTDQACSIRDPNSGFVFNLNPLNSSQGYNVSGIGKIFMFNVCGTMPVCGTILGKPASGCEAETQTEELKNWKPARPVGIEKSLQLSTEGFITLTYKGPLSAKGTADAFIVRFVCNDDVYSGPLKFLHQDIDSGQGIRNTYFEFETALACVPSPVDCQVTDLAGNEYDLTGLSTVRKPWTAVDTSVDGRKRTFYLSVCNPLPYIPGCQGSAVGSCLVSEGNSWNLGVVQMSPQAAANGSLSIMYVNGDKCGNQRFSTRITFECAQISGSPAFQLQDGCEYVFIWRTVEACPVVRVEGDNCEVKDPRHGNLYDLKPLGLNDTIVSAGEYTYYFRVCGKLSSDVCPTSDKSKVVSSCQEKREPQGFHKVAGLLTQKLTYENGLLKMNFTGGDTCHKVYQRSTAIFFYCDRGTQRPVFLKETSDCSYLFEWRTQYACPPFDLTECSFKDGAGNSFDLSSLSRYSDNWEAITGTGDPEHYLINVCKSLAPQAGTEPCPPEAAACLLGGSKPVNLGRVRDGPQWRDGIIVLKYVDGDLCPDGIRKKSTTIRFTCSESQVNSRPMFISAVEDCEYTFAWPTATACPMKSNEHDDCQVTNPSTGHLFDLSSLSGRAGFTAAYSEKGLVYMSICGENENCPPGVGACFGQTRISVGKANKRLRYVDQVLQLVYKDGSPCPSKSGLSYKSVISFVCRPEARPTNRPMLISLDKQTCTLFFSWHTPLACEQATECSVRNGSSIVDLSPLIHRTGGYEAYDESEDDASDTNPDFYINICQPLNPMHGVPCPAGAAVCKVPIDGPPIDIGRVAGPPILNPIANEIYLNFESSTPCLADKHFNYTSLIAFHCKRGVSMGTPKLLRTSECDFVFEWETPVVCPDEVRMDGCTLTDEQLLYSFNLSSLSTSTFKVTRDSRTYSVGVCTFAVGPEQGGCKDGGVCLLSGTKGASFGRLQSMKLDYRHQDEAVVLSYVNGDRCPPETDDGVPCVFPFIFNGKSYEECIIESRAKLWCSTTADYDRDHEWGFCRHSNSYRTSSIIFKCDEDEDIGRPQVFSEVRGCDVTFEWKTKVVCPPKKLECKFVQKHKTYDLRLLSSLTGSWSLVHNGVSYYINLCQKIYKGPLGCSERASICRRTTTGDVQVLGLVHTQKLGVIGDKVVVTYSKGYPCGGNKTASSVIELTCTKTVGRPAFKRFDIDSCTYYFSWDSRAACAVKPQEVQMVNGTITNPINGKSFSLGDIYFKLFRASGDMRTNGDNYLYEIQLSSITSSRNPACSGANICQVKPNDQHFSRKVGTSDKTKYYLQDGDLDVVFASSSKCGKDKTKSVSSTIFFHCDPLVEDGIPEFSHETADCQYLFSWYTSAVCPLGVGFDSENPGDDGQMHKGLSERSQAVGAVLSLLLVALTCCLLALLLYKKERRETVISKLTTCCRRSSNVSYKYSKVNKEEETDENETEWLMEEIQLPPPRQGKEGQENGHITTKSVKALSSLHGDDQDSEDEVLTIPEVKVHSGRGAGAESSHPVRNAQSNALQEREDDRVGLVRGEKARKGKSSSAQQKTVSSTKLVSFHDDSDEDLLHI

Structure (SMILES)	IC50 [1]	Stability (Serum)	Activity [2]	Activity (MCF7)	Activity (MDA-MB-231)
CO[C@H]1O[C@H](CCS(=O)(=O)[O-])[C@@H](O)[C@H](O)[C@@H]1O.[Na+]	150 µM	Stable	Not Active	Not Active	Not Active
O=P(O)(O)OC[C@H]1OC(O)[C@@H](O)[C@@H](O)[C@@H]1O (stereo partly specified)	23 µM	–	–	–	–
CO[C@H]1O[C@H](/C=C/S(=O)(=O)[O-])[C@@H](O)[C@H](O)[C@@H]1O.[Na+]	71 µM	Stable	Not Active	Not Active	Not Active
CO[C@H]1O[C@H](/C=C/P(=O)([O-])[O-])[C@@H](O)[C@H](O)[C@@H]1O.[Na+].[Na+]	22 µM	Stable	Not Active	Not Active	Not Active
